The record followed here is ChEMBL document CHEMBL1140137, “Synthesis, ex vivo evaluation, and radiolabeling of potent 1,5-diphenylpyrrolidin-2-one cannabinoid subtype-1 receptor ligands as candidates for in vivo imaging” (J Med Chem, 2008).

As usually defined, the Kb is the equilibrium dissociation constant of an antagonist, usually derived from a functional assay.

In series [1] the target is Cannabinoid receptor 2 (Homo sapiens) (UniProt P34972). Description: Antagonist activity at human CB2 receptor in Sf9 cells assessed as GTPgammaS binding. It is filed as functional, cell-based. The procedure, abridged: (§1)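 GTPγ35S binding was read by anti-Gi antibody-capture scintillation proximity assay. Membranes came from CHO cells expressing human CB1 and from Sf9 cells expressing human CB2. Antagonist dose-responses were run against methanandamide at 80% efficacious dose. Kb = IC50/(1+[agonist]/EC50), with four-parameter fits. Values are the mean ± SEM of at least three independent determinations. Selectivity was taken from the CB1 and CB2 Kb values.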
A general note: GTPγS is a poorly hydrolysed GTP analogue; its binding reports G protein activation.

For series [2], the species on record is Homo sapiens. Description: Selectivity for human CB1 receptor over human CB2 receptor. The procedure, abridged:
as §1

The nature of series [3]: Drug uptake in Rimonabant pretreated Sprague-Dawley rat CB1 rich frontal cerebral cortex at […], iv after 0.25 hrs. The format is ADME, organism-based. Particulars: read-out: Drug uptake. Set-up: route intravenous. The method in brief: (§2)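 Adult male Sprague-Dawley rats (225–250 g) were used, three per time point. […] Ligand was dosed at 30 μg/kg i.v. in intralipid/1% AcOH diluted with water. Frontal cortex was taken at 0.25–8 h, homogenized in MeCN/0.1% HCO2H, centrifuged, and the supernatant quantified by LC-MS (ng/g).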

A short description of series [4]: Drug uptake in Sprague-Dawley rat frontal cerebral cortex at 30 μg/kg, iv after 8 hrs.
The nature of series [5]: Drug uptake in Sprague-Dawley rat frontal cerebral cortex at 30 μg/kg, iv after 0.5 hrs.
A short description of series [6]: Drug uptake in Sprague-Dawley rat frontal cerebral cortex at 30 μg/kg, iv after 0.25 hrs.
Series [7] in a line: Drug uptake in Rimonabant pretreated Sprague-Dawley rat CB1 rich frontal cerebral cortex at […], iv after 8 hrs. Set-up: route intravenous. To be noted: read-out: Drug uptake. It is filed as ADME, organism-based. The procedure, abridged: as §2

Cannabinoid receptor 2 (Homo sapiens), sequence (P34972 whole entry): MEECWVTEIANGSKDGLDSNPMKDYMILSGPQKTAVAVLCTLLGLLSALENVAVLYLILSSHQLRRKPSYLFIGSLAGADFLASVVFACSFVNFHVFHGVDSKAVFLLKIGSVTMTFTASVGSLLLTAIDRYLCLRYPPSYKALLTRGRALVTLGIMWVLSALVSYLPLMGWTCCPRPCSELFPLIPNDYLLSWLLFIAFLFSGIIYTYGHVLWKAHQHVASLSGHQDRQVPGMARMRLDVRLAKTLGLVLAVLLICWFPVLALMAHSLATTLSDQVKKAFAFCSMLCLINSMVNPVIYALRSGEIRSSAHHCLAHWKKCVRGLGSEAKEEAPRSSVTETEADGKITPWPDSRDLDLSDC

Turning to `C[C@@H](N[C@@H]1C[C@H](c2cccc(OCF)c2)N(c2ccc(C(F)(F)F)cc2)C1=O)c1ccccc1`, the antagonist equilibrium constant (Kb) in series [1] amounted to 669 nM. Besides, the Selectivity ratio in series [2] was 3580. Besides, the concentration at 0.25 h in series [3] was 9.7 ng/g. In series [4], this compound gave a concentration at 8 h of 8.2 ng/g. Also, the concentration at 0.5 h in series [5] came out at 39.3 ng/g.
For the compound `C[C@@H](N[C@@H]1C[C@H](c2cccc(OCCF)c2)N(c2ccc(C(F)(F)F)cc2)C1=O)c1ccccc1`, in series [1], the antagonist equilibrium constant (Kb) was more than 8260 nM. Moreover, the Selectivity ratio in series [2] is more than 19500. In addition, the figures for the concentration at 0.25 h in series [3] and in series [6] were 6.5 ng/g and 22 ng/g, respectively. This compound showed a concentration at 8 h in series [4] of 0.7 ng/g.
Take `COc1cccc([C@H]2C[C@@H](N[C@H](C)c3ccc(F)cc3)C(=O)N2c2ccc(C(F)(F)F)cc2)c1`: the antagonist equilibrium constant (Kb) in series [1] was determined as 466 nM. Besides, the Selectivity ratio in series [2] came out at 2160. Further, the concentration at 0.25 h in series [3] is 17.3 ng/g. Also, the results for the concentration at 8 h in series [7] and in series [4] were 0.8 ng/g and 10.5 ng/g, respectively. In addition, in series [5], the concentration at 0.5 h was 48 ng/g.
Take `COc1cccc([C@H]2C[C@@H](N[C@H](C)c3ccccc3)C(=O)N2c2ccc(C(F)(F)F)cc2)c1` [MEPPEP]: the concentration at 0.25 h in series [3] was determined as 11.5 ng/g; in series [6], 39 ng/g. In series [4], the concentration at 8 h is 8.5 ng/g.
